High-throughput results from PubChem BioAssay.
PREPL inh: PREPL enzyme inhibitors, primary screen, biochemical, fluorescence polarization. inhibition, % at 5.96 µM. Prolyl endopeptidase-like (Homo sapiens), Q4J6C6. recombinant PREPL, fluorescence polarization activity-based probe. actives 0.68% (n = 320,000). AID 2751, 2010; in the data active = inhibition above about 43%
Target sequence (Q4J6C6 whole entry, looked up): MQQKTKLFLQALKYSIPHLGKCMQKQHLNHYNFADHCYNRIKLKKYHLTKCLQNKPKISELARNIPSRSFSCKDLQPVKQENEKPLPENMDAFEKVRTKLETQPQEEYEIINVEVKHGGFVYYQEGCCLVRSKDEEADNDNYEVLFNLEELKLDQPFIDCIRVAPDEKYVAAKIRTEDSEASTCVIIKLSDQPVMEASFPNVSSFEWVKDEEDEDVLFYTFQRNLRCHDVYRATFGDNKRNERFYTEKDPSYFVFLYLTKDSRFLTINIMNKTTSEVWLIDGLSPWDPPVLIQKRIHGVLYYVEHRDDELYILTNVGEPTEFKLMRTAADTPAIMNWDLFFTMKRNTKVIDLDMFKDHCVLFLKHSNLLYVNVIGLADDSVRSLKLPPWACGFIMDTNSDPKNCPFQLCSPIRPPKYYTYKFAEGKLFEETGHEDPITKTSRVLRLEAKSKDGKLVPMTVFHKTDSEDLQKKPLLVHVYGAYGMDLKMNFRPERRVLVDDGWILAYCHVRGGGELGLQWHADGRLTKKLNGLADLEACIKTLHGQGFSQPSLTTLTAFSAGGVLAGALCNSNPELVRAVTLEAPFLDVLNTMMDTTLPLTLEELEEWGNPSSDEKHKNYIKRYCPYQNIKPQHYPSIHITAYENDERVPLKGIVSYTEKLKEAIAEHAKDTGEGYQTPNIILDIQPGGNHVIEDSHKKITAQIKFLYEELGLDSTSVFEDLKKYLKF
NR3A LBD binder: binders of NR3A ligand-binding domain, primary screen, biophysical, differential scanning fluorimetry, uHTS; Glutamate receptor ionotropic, NMDA 3A (GRIN3A) ligand-binding domain; NR3A LBD differential scanning fluorimetry, Tm shift; 0% = protein alone, 100% = glycine-bound protein; Tm shift relative to glycine control, % at 25 µM; actives 2.5% (n = 340,000);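 active = melting temperature shift of at least 10% of the positive control shift, at one fixed dose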
CSC inhib: cancer stem cell viability inhibitors, primary screen, luminescence. cancer stem cell-like cells viability. inhibition, % at 7.5 µM. actives 1.1% (n = 300,000); in the data active = inhibition above about 75%; inconclusive = no clear call, values can overlap the other calls; tested in HMLE shEcad cells
CHOP inhibitor: inhibitors of CHOP promoter induction, primary screen, cell-based, unfolded protein response, luciferase reporter; CHO-K1 CHOP-promoter luciferase, tunicamycin-induced, 15-18 h; inhibition, % at 10 µM; actives 3.8% (n = 220,000);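 active = compounds that reduced the stress-induced luciferase reporter signal by more than about 70% of percent inhibition, limit read from the data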
T cruzi repl: inhibitors of intracellular T. cruzi growth, primary screen, luminescence, NIH3T3 host cells | T. cruzi beta-gal in NIH3T3, 90 h | inhibition, % (concentration not given with the values) | actives 1.4% (n = 300,000) | AID 1885, 2009;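 active = mean inhibition across valid replicates above about 55%, limit read from the data; inconclusive = mean below that limit but half or more replicates reach it; inactive = mean below it, under half of replicates reach it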;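 also: signal also drops with host cell toxicity which is not excluded here; higher percent means less beta-gal luminescence so fewer parasites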
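Material: NIH/3T3 host cells with β-galactosidase reporter T. cruzi; Input: 5,000 host fibroblasts per well; Medium: DMEM, 2% fetal bovine serum; Compound: 50 nL DMSO compound solution per well; Schedule: 3 h host attachment, then at least 90 h co-culture; Detection: luminescent β-galactosidase signal after 60 min lysis.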
Beta cell apopt: inhibitors of cytokine-induced beta cell apoptosis, primary screen, luminescence; INS-1E cytokine-induced death, ATP luminescence, 48 h; percent of positive-control rescue, neutral wells zero; protection from apoptosis, % (test concentration not listed); actives 0.8% (n = 300,000);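 active = Every replicate reaches about 75%, or at least half do and their mean reaches it too, limit read from the data; inconclusive = At least half of replicates reach the limit but their mean does not; inactive = Under half of replicates reach the limit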;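 also: higher means more ATP so stronger rescue from cytokine killing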
Each line names hits and unclear results; the compound was inactive in the other large screens. A selection: hits, their analogues and other compounds. The true share with any hit is near 6.7%.

Brc1ccc(N=Nc2ccc3ccccc3n2)cc1	CHOP inhibitor 90.8 (no result: Beta cell apopt)
Cc1ccc(Sc2ncccc2COC(=O)NC(C)C)cc1	none
Cc1cc(C)cc(NCc2cc(=O)oc3cc(-c4ccccc4)c(O)cc23)c1	CHOP inhibitor 103
Cc1ccc(S(=O)(=O)N2CCOC2CNC(=O)C(=O)NCC(C)C)cc1 (stereo unspecified)	none (no result: CHOP inhibitor)
O=C(Nc1cccc(NC(=O)c2cccs2)c1)c1ccc(Br)cc1	NR3A LBD binder 13 (no result: CHOP inhibitor)
COCCOc1ccc(C(F)(F)F)cc1Nc1nc2ccccc2o1	CHOP inhibitor 88
C[C@H]1CN([C@@H](C)CO)C(=O)c2cccc(NS(=O)(=O)c3cn(C)cn3)c2O[C@H]1CN(C)S(C)(=O)=O	none (no result: CHOP inhibitor, T cruzi repl)
O=C(O)c1ccc(S(=O)(=O)c2ccc3c(c2)C(=O)N(NC(=O)c2ccccc2)C3=O)cc1	NR3A LBD binder 23 (no result: Beta cell apopt)
C[C@]12CCC(=O)CC1=CCC1C3CC=C(C#N)[C@@]3(C)CC[C@@]12O (stereo partly specified)	none (no result: CHOP inhibitor)
CNC[C@@H]1Oc2ccc(NC(=O)Nc3ccccc3)cc2C(=O)N([C@@H](C)CO)C[C@H]1C	none (no result: CHOP inhibitor, T cruzi repl)
Cc1cc(C)cc(OCC(=O)N/N=C/c2ccc([N+](=O)[O-])o2)c1	T cruzi repl 60
CCOC(=O)c1[nH]c2ccc(Cl)cc2c1NC(=O)/C=C/c1ccc2c(c1)OCO2	NR3A LBD binder 21.6
CCN(CC)S(=O)(=O)c1ccc(N/N=C(\C)c2ccc3c(c2)OCO3)c([N+](=O)[O-])c1	CHOP inhibitor 92
Clc1ccc(OCc2noc(-c3ccsc3)n2)c(Cl)c1	none
Oc1ccc2ccccc2c1C=Nc1ccccc1-c1nc2ccccc2[nH]1	CHOP inhibitor 73
Cc1ccc(C)c(OCCCCn2ccnc2)c1	T cruzi repl 71.4
COC(=O)C(C)Sc1nc2c(cnn2-c2ccc(Cl)cc2)c(=O)[nH]1 (stereo unspecified)	none (no result: CHOP inhibitor)
O=C(N/N=C/c1c[nH]c2ccccc12)c1cccc(Cl)c1	NR3A LBD binder 37 (no result: CHOP inhibitor, Beta cell apopt)
COc1ccccc1N1CCN(CC(=O)Nc2ccc(CN3CCCCC3)cc2)CC1	none
COc1ccccc1-c1nnc(SCC(=O)c2c(N)n(C3CC3)c(=O)[nH]c2=O)o1	none (no result: CHOP inhibitor, T cruzi repl)
CC(C)c1nnc(NC(=O)c2sc3ccccc3c2Cl)s1	none
COc1ccc(-c2nc(CS(=O)(=O)CC(=O)Nc3ccc(Cl)cc3)c(C)o2)cc1	CHOP inhibitor 97
CCC(C)(C)C1CCc2[nH]nc(C(=O)NCCCNC(=O)OC(C)(C)C)c2C1 (stereo unspecified)	none (no result: CHOP inhibitor, T cruzi repl)
O=C(OCCN=C1NS(=O)(=O)c2ccccc21)C1CC(=O)N(c2ccc(Cl)cc2)C1 (stereo unspecified)	NR3A LBD binder 24.0
Cc1ccccc1OCCC(=O)OCC(=O)Nc1c(C)nn(-c2ccccc2)c1C	none (no result: CHOP inhibitor)
O=C(Nc1ccccc1)Nc1cccc2cccnc12	NR3A LBD binder 13
COc1ccc(-c2[nH]ncc2CNCCn2cccn2)c(F)c1	none
CN(C)c1ccc(-n2cccc2/C=C/[N+](=O)[O-])cc1	CSC inhib 87, CHOP inhibitor 92
O=C(N/N=C/c1ccc(Cl)c([N+](=O)[O-])c1)c1cc(-c2ccccc2)nc2ccccc12	CSC inhib 96.4
O=C(CCN1C(=O)/C(=C/c2cccs2)SC1=S)Nc1ccc(C(=O)O)c(O)c1	none (no result: CHOP inhibitor)
O=C1C(O)=CC(=C(c2ccccc2)c2ccccc2)c2ccccc21	none (no result: PREPL inh, CSC inhib, CHOP inhibitor, T cruzi repl, Beta cell apopt)
COc1cccc(NC(=O)Nc2cc(Cl)ccc2C)c1	NR3A LBD binder 21
Cc1cc(C(=O)Nc2cccc(C(=O)O)c2)oc1C	CHOP inhibitor 74.8
CC1=Nc2ccccc2/C1=C/c1c(N)n2c(S(=O)(=O)C(C)C)nsc2nc1=O	none
Cc1ccc(S(=O)(=O)NN=Cc2cc(Cl)ccc2O)cc1	none (no result: PREPL inh, CSC inhib, CHOP inhibitor, T cruzi repl, Beta cell apopt)
COc1cc2c(cc1NC(=O)COC(=O)CNS(=O)(=O)c1ccc(C)cc1)oc1ccccc12	none
Cn1nc(-c2ccc(NCCO)c([N+](=O)[O-])c2)c2ccccc2c1=O	none
Cc1cc(Cl)ccc1OCCCC(=O)OCC(N)=O	none
COc1ccc(Cl)cc1-c1nc(-c2ccc(NC(=O)c3ccncc3)cc2)no1	NR3A LBD binder 26 (no result: CHOP inhibitor)
CCOC(=O)C1(CC2CCCCO2)CCN(S(=O)(=O)c2c(C)nn(C)c2C)CC1 (stereo unspecified)	none (no result: CSC inhib)
CCNC(=O)N(C)C[C@H]1N[C@@](CC)(C(=O)OC)[C@H]2C(=O)N(Cc3ccccc3)C(=O)[C@@H]12	none (no result: CSC inhib, CHOP inhibitor, T cruzi repl)
Cc1ccc(SCC(=O)Nc2cccc(-c3nnc(-c4ccco4)o3)c2)cc1	CHOP inhibitor 70.7
COc1ccc2c(C)cc(SCC(=O)NC3CCCC3)nc2c1	none (no result: CHOP inhibitor, T cruzi repl)
Cc1csc(CNC(=O)C2CCC(=O)N(CCc3cccc(F)c3)C2)n1 (stereo unspecified)	none (no result: CHOP inhibitor)
COCCn1c(SCC(=O)N2CCC(C)CC2)nc2c(c1=O)SCC2	NR3A LBD binder 11 (no result: CHOP inhibitor)
Cc1ccc(NC(=O)COc2ccc(/C(N)=N/O)cc2)cc1C	NR3A LBD binder 14
C=CCC[C@H](Cc1ccc(F)cc1)C(=O)O[C@H](CNC(=O)[C@@H](CC=C)CC(=O)N(CCO)Cc1ccccc1)c1ccccc1	CSC inhib 96.5 (no result: CHOP inhibitor, T cruzi repl)
COC(=O)C1CCN(c2ccc([N+](=O)[O-])cc2)CC1	none (no result: CSC inhib)
NC(=O)c1ccc(N2CCN(S(=O)(=O)c3cccs3)CC2)c([N+](=O)[O-])c1	Beta cell apopt 82.2 (no result: CHOP inhibitor, T cruzi repl)
COc1ccccc1OCC(=O)NCCSCc1cccc(Cl)c1	none
COc1ccc(C2(C)CC(C)(C)Nc3ccccc32)cc1 (stereo unspecified)	none (no result: CHOP inhibitor)
CC(=O)Nc1ccc(NC(=O)c2ccc(COc3ccccc3)cc2)cc1	NR3A LBD binder 10.4 (no result: CHOP inhibitor)
c1csc(-c2csc3ncnc(NCCCN4CCOCC4)c23)c1	Beta cell apopt 76.2
COc1cc(Cl)c(CNC[C@H]2O[C@@H](n3cnc(C(N)=O)n3)[C@H](O)[C@@H]2O)c(Cl)c1O	none (no result: PREPL inh, CSC inhib, CHOP inhibitor, T cruzi repl, Beta cell apopt)
O=C(CNc1ccc2ccccc2c1)N/N=C/c1ccc(OC(=O)/C=C/c2ccco2)cc1	NR3A LBD binder 21
Cc1ccc(C(=O)Nc2ccccc2N2CCCCC2)o1	none (no result: CSC inhib, CHOP inhibitor)
CCN(C(=O)c1nn(-c2ccc(OC)cc2)c(=O)c2c1c1ccccc1n2C)c1ccc(OC)cc1	none
